# In ChEMBL document CHEMBL5150059, “Transcriptional Inhibition of MicroRNA miR-122 by Small Molecules Reduces Hepatitis C Virus Replication in Liver Cells” (J Med Chem, 2022):
# Calls of active or inactive are those of the source. The rule behind the calls is not given here.
# Legend:
# microRNA 122 [1] = test: Inhibition of miR-122 in human Huh-7 cells expressing renilla luciferase gene assessed as relative luciferase unit after 48 hrs by dual luciferase assay relative to control; type: cell-based; design: concentration or dose not given beside the values
# Outline: (§1)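 Huh7-miR122 stable line (miR-122 site in the Renilla luciferase 3′ UTR, kept in 500 μg/mL G418), seeded 15,000/well. After overnight incubation, treated 48 h with compound or DMSO (0.1% final) in triplicate. Renilla and firefly read by dual luciferase; Renilla normalized to firefly. Dose–response used for EC50.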
# [2] = Effect on non-miR-122 pathway in human Huh-7 cells harboring psi-check empty vector assessed as increase in luminescence at 10 uM after 48 hrs by dual luciferase assay relative to control; type: functional
# Outline: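 Huh7 cells transfected with psiCHECK-empty reporter (miR-122 site replaced by a non-targeted linker) for 2 h. Medium then replaced with compound at 10 μM or DMSO (0.1% final), in triplicate. Renilla/firefly read by dual luciferase after 48 h, normalized to DMSO. At least three independent experiments, mean ± SD.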
# Renilla = test: Inhibition of recombinant renilla luciferase at 10 uM using coelenterazine as substrate incubated for 10 mins by luminescence based microplate reader analysis relative to control; values are per cent of control
# [3] = Binding affinity to recombinant C-terminal His-tagged […] (147 to 377 residues) (unknown origin) expressed in Escherichia coli by spectrofluorometer analysis; design: species or system Homo sapiens
# Outline: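 His-tagged HNF4α ligand-binding domain (aa 147–377) expressed and purified from E. coli. 200 nM protein in PBS pH 7.4 titrated with increasing compound at 25 °C. Intrinsic Trp/Tyr fluorescence read at 330 nm (excitation 280 nm), corrected for buffer and ligand alone. Intensity change versus concentration fitted to Hill equation for KD. Two independent experiments.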
# HEK293 = test: Inhibition of […] (unknown origin) transfected in HEK293 cells coexpressing CYP26A1 assessed as reduction in luciferase expression at 25 uM after 48 hrs dual luciferase assay; type: cell-based; conditions: Homo sapiens
# Outline: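 HEK293T cells (no endogenous HNF4α) co-transfected for 4 h with CYP26A1 promoter–firefly luciferase reporter, HNF4α expression plasmid and Renilla control plasmid. Then treated 48 h with 25 μM compound or DMSO (0.25% final). Read by dual luciferase assay, normalized to DMSO.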
# microRNA 122 [4] = test: Inhibition of miR-122 in human Huh-7 cells expressing renilla luciferase gene after 48 hrs by dual luciferase assay; type: cell-based; outline: as §1
# microRNA 122 [5] = test: Inhibition of miR-122 in human Huh-7 cells assessed as reduction in mature miR-122 levels at 25 uM after 48 hrs by RT-qPCR analysis; type: cell-based
# Outline: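 Huh7 cells treated 48 h with 25 μM compound or 0.1% DMSO, then total RNA isolated. 15 ng reverse-transcribed with TaqMan miRNA RT primers for miR-122 or RNU19. TaqMan qPCR run over 40 cycles in triplicate. Relative level from 2^−ΔΔCt versus RNU19 and DMSO. Three independent experiments.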
# microRNA 122 [6] = test: Inhibition of miR-122 in human Huh-7 cells assessed as reduction in E-cadherin expression at 25 uM incubated for 48 hrs by Western blot analysis; type: cell-based
# Outline: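 Huh7 cells treated 48 h at 37 °C with compound or DMSO (0.1% final), then lysed and run on 10% SDS-PAGE. Transferred to PVDF, blocked in 5% BSA/TBST. Probed overnight at 4 °C with anti-E-cadherin or anti-GAPDH (1:1000), then HRP anti-rabbit (1:2500), and detected by chemiluminescence. GAPDH used as internal control.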
# microRNA 122 [7] = test: Inhibition of miR-122 in human Huh-7 cells assessed as reduction in primary miR-122 expression at 25 uM incubated for 48 hrs by RT-qPCR analysis; type: cell-based
# Outline: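 Huh7 cells treated 48 h with 25 μM compound or 0.1% DMSO. 50 ng total RNA reverse-transcribed with iScript. TaqMan qPCR run for pri-miR-122 and GAPDH in triplicate. Relative level from 2^−ΔΔCt normalized to GAPDH and DMSO. Three independent experiments.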
# Huh-7 [8] = test: Inhibition of pGL3-miR-122 (unknown origin) promotor activity transfected in human Huh-7 cells at 25 uM after 48 hrs by Bright-glo luciferase assay; type: cell-based
# Outline: (§2)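 Huh7 cells transfected 3 h with pGL3-miR122 promoter–firefly reporter, parent or with transcription-factor site mutated/deleted. Then treated 48 h with 25 μM compound or 0.1% DMSO, in triplicate. Read by Bright-Glo luminescence; XTT viability assayed in parallel. Luminescence divided by viability, normalized to DMSO per reporter. Three independent experiments.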
# Huh-7 [9] = test: Inhibition of pGL3-miR-122 (unknown origin) promotor activity transfected in Huh-7 cells harboring HNF1alpha mutant assessed as reduction in luciferase activity at 25 uM after 48 hrs by Bright-glo luciferase assay; type: cell-based; outline: as §2
# Huh-7 [10] = test: Inhibition of pGL3-miR-122 (unknown origin) promotor activity transfected in Huh-7 cells harboring HNF3beta mutant assessed as reduction in luciferase activity at 25 uM after 48 hrs by Bright-glo luciferase assay; type: cell-based; outline: as §2
# Huh-7 [11] = test: Inhibition of pGL3-miR-122 (unknown origin) promotor activity transfected in Huh-7 cells harboring HNF6 mutant assessed as reduction in luciferase activity at 25 uM after 48 hrs by Bright-glo luciferase assay; type: cell-based; outline: as §2
# Huh-7 [12] = test: Inhibition of pGL3-miR-122 (unknown origin) promotor activity transfected in Huh-7 cells harboring AP-1 mutant assessed as reduction in luciferase activity at 25 uM after 48 hrs by Bright-glo luciferase assay; type: cell-based; outline: as §2
# Huh-7 [13] = test: Inhibition of pGL3-miR-122 (unknown origin) promotor activity transfected in Huh-7 cells harboring HNF4alpha mutant by measuring reversal of mir-122 activity at 25 uM after 48 hrs by Bright-glo luciferase assay; type: cell-based; outline: as §2
# Hepatitis C virus = test: Antiviral activity against HCV infected in human Huh7.5 cells assessed as reduction in viral RNA expression at 10 uM pretreated for 1 hr followed by viral infection and measured after 48 hrs by RT-qPCR analysis; type: functional, Hepacivirus hominis; design: scale not given: the % may be the effect or the level left; conditions: time 49 hrs
# Outline: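 Huh7.5 cells pretreated 1 h with compound (10 μM) or DMSO, then infected with HCV (MOI 0.5) in compound-containing DMEM; medium replaced with compound medium at 5 h post-infection. At 48 h post-infection, RNA extracted. HCV and 18S RNA copy numbers quantified by RT-qPCR against standards. HCV RNA normalized to 18S, then to DMSO control.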
# Huh-7 [14] = test: Cytotoxicity against human Huh-7 cells assessed as reduction in cell viability at 10 to 25 uM after 48 hrs by XTT assay; type: toxicity, cell-based; conditions: huh-7, 48 h, dose 10-25 µM
# Outline: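 Huh7 cells given compound for 48 h, then XTT reagent activated with menadione. Absorbance at 450 nm minus 630 nm read immediately and after 4 h; viability taken as the difference between the two readings.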
Compound,residual activity (Renilla) [%],Activity (microRNA 122 [1]) [%],other results
Cc1ccc([N+](=O)[O-])cc1S(=O)(=O)n1c(C)nc2ccccc21,,,Kd [3]: 832 nM; inhibition (HEK293): 50%
COc1cc(C)ccc1S(=O)(=O)n1cnc(C)c1,80,24,
COc1cc(C)c(C(C)C)cc1S(=O)(=O)Nc1ccccc1C,,32,
COc1cc(C)c(C(C)C)cc1S(=O)(=O)n1cccc1,,29,
COc1cc(C)c(C(C)C)cc1S(=O)(=O)n1ccc(C)n1,,44,
CCc1nccn1S(=O)(=O)c1cc(C(C)C)c(C)cc1OC,,40,
COc1cc(C)c(C(C)C)cc1S(=O)(=O)n1cnc(-c2ccccc2)c1,,35,
CCNS(=O)(=O)c1cc(C(C)C)c(C)cc1OC,,42,
COc1cc(C)c(C(C)C)cc1S(=O)(=O)n1cnc(Cl)c1Cl,,4,
CCOc1cc(C)c(C(C)C)cc1S(=O)(=O)n1cnc(C)c1,70,74,
COc1cc(C)c(C(C)C)cc1S(=O)(=O)Nc1ccccc1,,47,
COc1cc(C)c(C)cc1S(=O)(=O)n1cnc(C)c1,,32,
COc1cc2c(cc1S(=O)(=O)n1cnc(C)c1)CCCC2,,33.3,
COc1cc(C)c(C(C)C)cc1S(=O)(=O)N(C)C,,42,
C#CCOc1cc(C)c(C(C)C)cc1S(=O)(=O)n1cnc(C)c1,97,50,
COc1cc(C)c(C(C)C)cc1S(=O)(=O)n1cc(C)cn1,,32,
COc1cc(C)c(C(C)C)cc1S(=O)(=O)n1ccc2ccccc21,94,55,
COc1cc(C)c(C(C)C)cc1S(=O)(=O)n1ccnc1,,33,
COc1cc(C)c(C(C)C)cc1S(=O)(=O)n1cnc([N+](=O)[O-])c1,67,61.1,

# The next lines start with results.
residual activity (Renilla) [%],Compound,Activity (microRNA 122 [1]) [%],other results
100,COc1cc(C)c(C(C)C)cc1S(=O)(=O)N(C)c1ccc(C)cc1,82,Activity [2]: 218%
8,COc1cc(C)c(C(C)C)cc1S(=O)(=O)Nc1ccccn1,88,
100,COc1cc(C)c(C(C)C)cc1S(=O)(=O)N(C)c1cc(C)ccc1C,77,Activity [2]: 245%
78,COc1cc(C)c(C(C)C)cc1S(=O)(=O)N(C)c1cccc(C)c1,122,Activity [2]: 103%
17,COc1cc(C)c(C(C)C)cc1S(=O)(=O)Nc1ncccc1C,135,
100,COc1cc(C)c(C(C)C)cc1S(=O)(=O)N(C)c1ncccc1C,64,Activity [2]: 87%
45,COc1cc(C)c(C(C)C)cc1S(=O)(=O)n1cnc2ccccc21,75,
87,COc1cc(C)c(C(C)C)cc1S(=O)(=O)n1ccc(C)c1,57,
100,COc1cc(C)c(C(C)C)cc1S(=O)(=O)N(C)c1cccc(C)n1,107,Activity [2]: 117%
100,COc1cc(C)c(C(C)C)cc1S(=O)(=O)N(C)c1ccccn1,89,Activity [2]: 88%
93,COc1cc(C)c(C(C)C)cc1S(=O)(=O)N(C)c1cccc(C)c1C,80,Activity [2]: 225%
2,COc1cc(C)c(C(C)C)cc1S(=O)(=O)Nc1cccc(C)n1,89,
80,COc1cc(C)c(C(C)C)cc1S(=O)(=O)n1cnc(C)c1,100,Activity [2]: 127%
100,COc1cc(C)c(C(C)C)cc1S(=O)(=O)N(C)c1ccccc1C,104,Activity [2]: 90%; EC50 (microRNA 122 [4]): 11000 nM; inhibition (microRNA 122 [5]): 38%; inhibition (microRNA 122 [6]): Active; inhibition (microRNA 122 [7]): 59%; Activity (Huh-7 [8]): Active; inhibition (Huh-7 [9]): Active; inhibition (Huh-7 [10]): Active; inhibition (Huh-7 [11]): Active; inhibition (Huh-7 [12]): Active; inhibition (Huh-7 [13]): 64%; Kd [3]: 439 nM; inhibition (HEK293): 50%; Activity (Hepatitis C virus): 88%; Activity (Huh-7 [14]): Non-Toxic
